Assay results taken from ChEMBL document CHEMBL1141347, “Heptaketides from Corynespora sp. inhabiting the cavern beard lichen, Usnea cavernosa: first report of metabolites of an endolichenic fungus” (J Nat Prod, 2007).
The source made the active and inactive calls. No cut-off for these calls is given here.

How the values were obtained:
[1] = tested on: PC-3M; experiment: Inhibition of human PC3M cell migration by wound-healing assay; assay type: functional, cell-based
[2] = tested on: MDA-MB-231; experiment: Inhibition of human MDA-MB-231 cell migration by wound-healing assay; assay type: functional, cell-based
[3] = tested on: PC-3M; experiment: Inhibition of human PC3M cell migration at 10 uM by wound-healing assay; assay type: functional, cell-based
Outline: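 PC-3M scratch wound-healing migration assay with compound at 10 µM over 40 h. DMSO negative and LY294002 positive controls.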

[4] = tested on: PC-3M; experiment: Inhibition of human PC3M cell migration at 5 uM by wound-healing assay; assay type: functional, cell-based
[5] = tested on: PC-3M; experiment: Effect on cell viability of human PC3M cells at 5 uM by microscopy based assay; assay type: functional
Outline: (§1)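 Cells exposed during wound-healing assay, then stained with a live/dead kit. Live cells fluoresce green from esterase conversion of calcein AM to calcein; ethidium homodimer 1 enters membrane-damaged cells, giving red fluorescence on nucleic acid binding. Imaged by microscopy. Controls: DMSO (background), LY294002 7.5 µM, 0.1% saponin for 10 min (death).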

[6] = tested on: MDA-MB-231; experiment: Inhibition of human MDA-MB-231 cell migration at 5 uM by wound-healing assay; assay type: functional, cell-based
[7] = Antiproliferative activity against human PC3M cells after 40 hrs by MTT assay; assay type: functional, cell-based; conditions: PC-3M
[8] = tested on: PC-3M; experiment: Effect on cell viability of human PC3M cells at 5 uM by flow cytometry; assay type: functional, cell-based
Outline: (§2)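 Cells harvested straight from wound-healing assays by trypsinisation, washed twice with PBS, stained with ViaCount Flex reagent and run on a Guava EasyCyte flow cytometer, with EasyFit analysis separating viable cells from dead cells and debris. DMSO background control, 70% methanol death control, LY294002 control.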

[9] = tested on: MDA-MB-231; experiment: Effect on cell viability of human MDA-MB-231 cells at 5 uM by flow cytometry; assay type: functional, cell-based; outline: as §2
[10] = tested on: MDA-MB-231; experiment: Effect on cell viability of human MDA-MB-231 cells at 5 uM by microscopy based assay; assay type: functional; outline: as §1

## COc1cc(OC)c2c(O)c3c(c(OC(C)=O)c2c1)C[C@](C)(O)OC3
[1]
  Activity: inactive
[2]
  Activity: inactive

## COc1cc(OC)c2c(c1)C(=O)C1=C(CO[C@@](C)(O)C1)C2=O
[3]
  Activity: Active

## COc1cc(OC)c2c(O)c3c(c(OC(C)=O)c2c1)C=C(C)OC3
[1]
  Activity: inactive
[2]
  Activity: inactive

## COc1cc(OC)c2c(c1)C(=O)C1=C(COC(C)=C1)C2=O [DEHYDROHERBARIN]
[4]
  Activity: Active
[5]
  Activity: inactive
[6]
  Activity: Active
[7]
  IC25: 2200 nM
  IC50: 3500 nM
[8]
  Activity: inactive
[9]
  Activity: inactive
[10]
  Activity: inactive

## COc1cc(OC)c2c(c1)C(=O)C1=C(C2=O)C(O)OC(C)=C1 (configuration not stated)
[1]
  Activity: inactive
[2]
  Activity: inactive

## COc1cc(OC)c2c(OC(C)=O)c3c(c(OC(C)=O)c2c1)C=C(C)OC3
[1]
  Activity: inactive
[2]
  Activity: inactive
